Test results taken from ChEMBL document CHEMBL5247578, “Effective synthesis of benzimidazoles-imidazo[1,2-a]pyrazine conjugates: A comparative study of mono-and bis-benzimidazoles for antitumor activity” (Eur J Med Chem, 2019).

Legend:
NCI-H23 = test: Antiproliferative activity against human NCI-H23 cells assessed as cell growth inhibition at 10 uM incubated for 48 hrs by sulforhodamine B assay relative to control; format: functional
Method in brief: (§1)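 NCI-60 single-dose screen at 10^-5 M. Cells grown in RPMI 1640 with 5% FBS and 2 mM L-glutamine, plated at 5,000–40,000 cells/well, and preincubated 24 h. Drug (DMSO stock) added and incubated 48 h at 37 °C, 5% CO2. Adherent cells fixed with cold TCA, stained with 0.4% SRB in 1% acetic acid, dye solubilized in 10 mM trizma base, A515 read. Percent growth taken against time-zero and untreated control.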

NCI/ADR-RES = test: Antiproliferative activity against human NCI/ADR-RES cells assessed as cell growth inhibition at 10 uM incubated for 48 hrs by sulforhodamine B assay relative to control; format: functional; method in brief: as §1
LOX IMVI = test: Antiproliferative activity against human LOX IMVI cells assessed as cell growth inhibition at 10 uM incubated for 48 hrs by sulforhodamine B assay relative to control; format: functional; method in brief: as §1
HCT-116 = test: Antiproliferative activity against human HCT-116 cells assessed as cell growth inhibition at 10 uM incubated for 48 hrs by sulforhodamine B assay relative to control; format: functional
Method in brief: (§2)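 NCI-60 one-dose prescreen at 10^-5 M. Cells grown in RPMI 1640 with 5% FBS and 2 mM glutamine, preincubated 24 h, then exposed 48 h at 37 °C. Adherent lines TCA-fixed, SRB-stained, A515 read. Growth percent relative to time-zero and control; negative values mean cell kill.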

CCRF-CEM = test: Antiproliferative activity against human CCRF-CEM cells assessed as cell growth inhibition at 10 uM incubated for 48 hrs by sulforhodamine B assay relative to control; format: functional
Method in brief: (§3)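 Single-dose NCI-60 prescreen at 10^-5 M. Cells in RPMI 1640 with 5% FBS and 2 mM L-glutamine, seeded 5,000–40,000 cells/well with 24 h preincubation, then drug exposure for 48 h at 37 °C under 5% CO2. Growth read by SRB staining of TCA-fixed cells at 515 nm against time-zero and untreated controls. Negative growth values denote cell kill.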

SW-620 = test: Antiproliferative activity against human SW620 cells assessed as cell growth inhibition at 10 uM incubated for 48 hrs by sulforhodamine B assay relative to control; format: functional; method in brief: as §1
IGROV-1 = test: Antiproliferative activity against human IGROV-1 cells assessed as cell growth inhibition at 10 uM incubated for 48 hrs by sulforhodamine B assay relative to control; format: functional; method in brief: as §1
MCF7 = test: Antiproliferative activity against human MCF7 cells assessed as cell growth inhibition at 10 uM incubated for 48 hrs by sulforhodamine B assay relative to control; format: functional; method in brief: as §1
SN12C = test: Antiproliferative activity against human SN12C cells assessed as cell growth inhibition at 10 uM incubated for 48 hrs by sulforhodamine B assay relative to control; format: functional; method in brief: as §1
SR = test: Antiproliferative activity against human SR cells assessed as cell growth inhibition at 10 uM incubated for 48 hrs by sulforhodamine B assay relative to control; format: functional; method in brief: as §1
SK-MEL-2 = test: Antiproliferative activity against human SK-MEL-2 cells assessed as cell growth inhibition at 10 uM incubated for 48 hrs by sulforhodamine B assay relative to control; format: functional; method in brief: as §1
786-0 = test: Antiproliferative activity against human 786-0 cells assessed as cell growth inhibition at 10 uM incubated for 48 hrs by sulforhodamine B assay relative to control; format: functional; method in brief: as §3
Hs-578T = test: Antiproliferative activity against human Hs-578T cells assessed as cell growth inhibition at 10 uM incubated for 48 hrs by sulforhodamine B assay relative to control; format: functional; method in brief: as §1
SK-MEL-5 = test: Antiproliferative activity against human SK-MEL-5 cells assessed as cell growth inhibition at 10 uM incubated for 48 hrs by sulforhodamine B assay relative to control; format: functional; method in brief: as §1
SF-295 = test: Antiproliferative activity against human SF-295 cells assessed as cell growth inhibition at 10 uM incubated for 48 hrs by sulforhodamine B assay relative to control; format: functional; method in brief: as §1
HOP-92 = test: Antiproliferative activity against human HOP-92 cells assessed as cell growth inhibition at 10 uM incubated for 48 hrs by sulforhodamine B assay relative to control; format: functional; method in brief: as §2
U-251 = test: Antiproliferative activity against human U-251 cells assessed as cell growth inhibition at 10 uM incubated for 48 hrs by sulforhodamine B assay relative to control; format: functional; method in brief: as §1
OVCAR-3 = test: Antiproliferative activity against human OVCAR-3 cells assessed as cell growth inhibition at 10 uM incubated for 48 hrs by sulforhodamine B assay relative to control; format: functional; method in brief: as §1
MOLT-4 = test: Antiproliferative activity against human MOLT-4 cells assessed as cell growth inhibition at 10 uM incubated for 48 hrs by sulforhodamine B assay relative to control; format: functional; method in brief: as §1
PC-3 = test: Antiproliferative activity against human PC-3 cells assessed as cell growth inhibition at 10 uM incubated for 48 hrs by sulforhodamine B assay relative to control; format: functional; method in brief: as §1
A498 = test: Antiproliferative activity against human A498 cells assessed as cell growth inhibition at 10 uM incubated for 48 hrs by sulforhodamine B assay relative to control; format: functional; method in brief: as §3
M14 = test: Antiproliferative activity against human M14 cells assessed as cell growth inhibition at 10 uM incubated for 48 hrs by sulforhodamine B assay relative to control; format: functional; method in brief: as §1
UO-31 = test: Antiproliferative activity against human UO-31 cells assessed as cell growth inhibition at 10 uM incubated for 48 hrs by sulforhodamine B assay relative to control; format: functional; method in brief: as §1
[1] = n-Octanol/phosphate buffer partition coefficient, logP of the compound at pH 7.4 incubated for 85 mins by shake-flask method; format: physicochemical
Method in brief: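 Octanol–water partition by shake-flask: n-octanol with 0.15 M phosphate buffer pH 7.4 at 10:1 volumes. Buffer-phase absorbance read before mixing, then shaken 50 min and centrifuged at 2500 rpm for 35 min. Buffer absorbance read again; P = (Ai−Af)/Af × Vw/Vo.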

SF-539 = test: Antiproliferative activity against human SF-539 cells assessed as cell growth inhibition at 10 uM incubated for 48 hrs by sulforhodamine B assay relative to control; format: functional; method in brief: as §1
ACHN = test: Antiproliferative activity against human ACHN cells assessed as cell growth inhibition at 10 uM incubated for 48 hrs by sulforhodamine B assay relative to control; format: functional; method in brief: as §3
EKVX = test: Antiproliferative activity against human EKVX cells assessed as cell growth inhibition at 10 uM incubated for 48 hrs by sulforhodamine B assay relative to control; format: functional; method in brief: as §2
SF-268 = test: Antiproliferative activity against human SF-268 cells assessed as cell growth inhibition at 10 uM incubated for 48 hrs by sulforhodamine B assay relative to control; format: functional; method in brief: as §1
NCI-H522 = test: Antiproliferative activity against human NCI-H522 cells assessed as cell growth inhibition at 10 uM incubated for 48 hrs by sulforhodamine B assay relative to control; format: functional; method in brief: as §1
RPMI-8226 = test: Antiproliferative activity against human RPMI-8226 cells assessed as cell growth inhibition at 10 uM incubated for 48 hrs by sulforhodamine B assay relative to control; format: functional; method in brief: as §1
MDA-MB-231 = test: Antiproliferative activity against human MDA-MB-231 cells assessed as cell growth inhibition at 10 uM incubated for 48 hrs by sulforhodamine B assay relative to control; format: functional; method in brief: as §1

| Compound | inhibition at 10 µM (NCI-H23) [%] | inhibition at 10 µM (NCI/ADR-RES) [%] | inhibition at 10 µM (LOX IMVI) [%] | inhibition at 10 µM (HCT-116) [%] | inhibition at 10 µM (CCRF-CEM) [%] | inhibition at 10 µM (SW-620) [%] | inhibition at 10 µM (IGROV-1) [%] | inhibition at 10 µM (MCF7) [%] | inhibition at 10 µM (SN12C) [%] | inhibition at 10 µM (SR) [%] | inhibition at 10 µM (SK-MEL-2) [%] | inhibition at 10 µM (786-0) [%] | inhibition at 10 µM (Hs-578T) [%] | inhibition at 10 µM (SK-MEL-5) [%] | inhibition at 10 µM (SF-295) [%] | inhibition at 10 µM (HOP-92) [%] | inhibition at 10 µM (U-251) [%] | inhibition at 10 µM (OVCAR-3) [%] | inhibition at 10 µM (MOLT-4) [%] | inhibition at 10 µM (PC-3) [%] | other results |
| --- | --- | --- | --- | --- | --- | --- | --- | --- | --- | --- | --- | --- | --- | --- | --- | --- | --- | --- | --- | --- | --- |
| c1ccc(-c2cn3ccnc3c(-c3ccc4ncn(C5CCCCC5)c4c3)n2)cc1 | 45.3 | 50.5 | 39.6 | 59.5 | 81.2 | 9.15 | 11.9 | 38 | 28.8 | 59.8 | 16.5 | 36.8 | 23.8 | 36.5 | 39.8 | 53.7 | 37.3 | 41.8 | 67.7 | 92 | inhibition at 10 µM (A498): 26.1%; inhibition at 10 µM (M14): 38.2%; inhibition at 10 µM (UO-31): 55.1%; logD at 1.417 h [1]: 1.74; inhibition at 10 µM (SF-539): 27.8%; inhibition at 10 µM (ACHN): 35.9%; inhibition at 10 µM (EKVX): 24.2%; inhibition at 10 µM (SF-268): 21.7%; inhibition at 10 µM (NCI-H522): 58.1%; inhibition at 10 µM (RPMI-8226): 85.7%; inhibition at 10 µM (MDA-MB-231): 41.5% |
| COc1ccc(-c2cn3ccnc3c(-c3ccc4ncn(C5CCCCC5)c4c3)n2)cc1 | 62.1 | 87.2 | 69.6 | 91.3 | 93.3 | 77.8 | 53.4 | 80.2 | 63.6 | 91.7 | 94.3 | 83.2 | 80 | 92.3 | 92.5 | 52.3 | 80.9 | -26.5 | 82.8 | 95.2 | inhibition at 10 µM (A498): -12.3%; inhibition at 10 µM (M14): 89.2%; inhibition at 10 µM (UO-31): 61.5%; logD at 1.417 h [1]: 1.41; inhibition at 10 µM (SF-539): -43.4%; inhibition at 10 µM (ACHN): 61%; inhibition at 10 µM (EKVX): 56.6%; inhibition at 10 µM (SF-268): 49.9%; inhibition at 10 µM (NCI-H522): -20.9%; inhibition at 10 µM (RPMI-8226): 95.6%; inhibition at 10 µM (MDA-MB-231): 71.1% |
